PubChem BioAssay
Active and inactive are the calls of the source.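 Rule for the calls, unless noted: active = inhibition above 20% together with a positive visual image hit; inconclusive = visual image hit but inhibition not above 20%; inactive = no visual image hit.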

Key:
[1] = inhibitors of TNFa-induced NFkB p65 translocation, primary screen, imaging, HUVEC, MLSMR starter and 10KST1 sets (AID 438); conditions: HUVEC TNFa-induced p65 nuclear translocation; cell count: measured here: nuclei count (cytotoxicity indicator), at 2.08 µM; inhibition: at 2 µM, stronger effect = higher value, 0% TNFa-plus-vehicle, 100% no-TNFa wells;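 note: compound added about 3h40 before a 20 min TNFalpha stimulation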;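 for inhibition: signal is the nuclear over cytoplasmic p65 intensity ratio per well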
[2] = inhibitors of E-selectin induction by TNFa, primary screen, imaging, HUVEC, immunofluorescence, MLSMR starter and 10KST1 sets (AID 487;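 active = visually confirmed hit in the image check and inhibition above 20%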;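 for inhibition: signal is fraction of cell area covered by stained E-selectin grains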;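 for nuclei count: 100% = median nuclei count of all wells on the same plate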); conditions: HUVEC TNFalpha-induced E-selectin immunofluorescence imaging, at 2 µM; inhibition: stronger effect = higher value; nuclei count: measured here: cell number, toxicity
[3] = DUSP6 inhibitors restoring Erk phosphorylation by chemical complementation, primary imaging in DUSP6-transfected HeLa (AID 609;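 active = compounds giving at least 50% inhibition in the cell-based MKP-3 phosphatase rescue imaging test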;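 for inhibition: phospho-Erk level distribution per well compared with pooled transfected vehicle control wells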); conditions: HeLa MKP-3 transfected, phospho-Erk imaging KS statistic, at 10 µM, cells stimulated with TPA for 15 min
[4] = target: Dual specificity protein phosphatase 6 (Homo sapiens) (UniProt Q16828); assay: as above; conditions: HeLa MKP-3 transfected, phospho-Erk imaging KS statistic; at 10 µM; stronger effect = higher value; cells stimulated with TPA for 15 min
Sequence of Dual specificity protein phosphatase 6 (Homo sapiens) (Q16828 whole entry, looked up): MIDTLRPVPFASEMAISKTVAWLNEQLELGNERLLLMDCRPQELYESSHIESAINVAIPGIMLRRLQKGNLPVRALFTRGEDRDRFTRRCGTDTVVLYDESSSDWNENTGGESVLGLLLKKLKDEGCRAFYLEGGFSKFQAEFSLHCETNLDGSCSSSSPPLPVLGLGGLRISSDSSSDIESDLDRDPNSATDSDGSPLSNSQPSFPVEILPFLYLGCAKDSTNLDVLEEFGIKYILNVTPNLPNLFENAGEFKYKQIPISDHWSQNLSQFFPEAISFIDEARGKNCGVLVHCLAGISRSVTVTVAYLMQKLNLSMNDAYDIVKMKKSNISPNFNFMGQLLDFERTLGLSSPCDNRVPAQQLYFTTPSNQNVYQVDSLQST

[5] = target: Voltage-gated potassium channel subunit beta-2 (Rattus norvegicus) (UniProt P62483); assay: KvBeta enzyme negative modulators, primary screen, biochemical, NADPH fluorescence (AID 622;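 active = fluorescence slope higher than the sample average by over 3 SD, cut at about -0.22 in these data, passing the limit was not always enough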;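 note: slope of raw intensity against log time taken from 70 to 1610 s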); conditions: recombinant KvBeta, 4-cyanobenzaldehyde reduction, at 10 µM, stronger effect = higher value
Sequence of Voltage-gated potassium channel subunit beta-2 (Rattus norvegicus) (P62483 whole entry, looked up): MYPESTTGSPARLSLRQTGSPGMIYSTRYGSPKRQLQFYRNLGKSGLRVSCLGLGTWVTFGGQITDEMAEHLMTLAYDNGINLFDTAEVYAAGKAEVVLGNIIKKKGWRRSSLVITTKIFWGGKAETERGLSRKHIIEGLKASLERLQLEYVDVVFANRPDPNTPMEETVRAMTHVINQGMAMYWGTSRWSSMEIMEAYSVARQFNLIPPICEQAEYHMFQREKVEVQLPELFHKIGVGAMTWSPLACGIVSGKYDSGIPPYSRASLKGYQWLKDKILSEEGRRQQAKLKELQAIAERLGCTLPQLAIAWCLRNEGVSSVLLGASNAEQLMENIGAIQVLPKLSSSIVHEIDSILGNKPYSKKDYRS

[6] = target: Voltage-gated potassium channel subunit beta-2 (Rattus norvegicus) (UniProt P62483); assay: KvBeta positive modulators, primary screen, biochemical, NADPH fluorescence (AID 623;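 active = NADPH fluorescence slope more negative than the mean of all samples by about 3 SD, 99.7% confidence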;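 note: fluorescence intensity change per second fitted from 20 to 320 s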); conditions: Recombinant KvBeta, NADPH fluorescence decrease slope, 10 min; at 10 µM; stronger effect = lower value
[7] = target: Muscarinic acetylcholine receptor M4 (Homo sapiens) (UniProt P08173); assay: compounds altering M4/GIRK thallium flux, either direction, primary screen, M4 allosteric agonist project, cell-based, HEK293 M4/GIRK, BTC-AM (AID 625;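 active = fluorescence slope after compound addition differing from the mean of all tested samples at 99.7% confidence, mostly higher but some lower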;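 note: thallium influx through GIRK channels coupled to M4 in HEK293 cells with BTC-AM dye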); conditions: at 10 µM, actives lie on both sides
Sequence of Muscarinic acetylcholine receptor M4 (Homo sapiens) (P08173 whole entry, looked up): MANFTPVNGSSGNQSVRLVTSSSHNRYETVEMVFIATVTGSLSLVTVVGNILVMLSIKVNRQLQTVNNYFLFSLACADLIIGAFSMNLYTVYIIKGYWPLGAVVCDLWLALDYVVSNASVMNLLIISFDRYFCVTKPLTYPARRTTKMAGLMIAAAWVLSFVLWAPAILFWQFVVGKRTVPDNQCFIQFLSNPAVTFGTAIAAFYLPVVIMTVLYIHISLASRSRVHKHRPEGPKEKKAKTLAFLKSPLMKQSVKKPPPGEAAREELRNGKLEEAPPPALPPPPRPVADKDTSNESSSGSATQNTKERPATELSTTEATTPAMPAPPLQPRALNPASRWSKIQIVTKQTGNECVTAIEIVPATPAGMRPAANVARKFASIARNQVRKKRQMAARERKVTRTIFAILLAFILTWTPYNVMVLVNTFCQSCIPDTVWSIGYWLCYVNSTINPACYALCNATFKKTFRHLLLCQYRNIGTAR
In short: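 Assay system: HEK293 cells with M4 receptor and GIRK channels / Controls: carbachol and DMSO controls / Schedule: 1 h dye loading, 2 min kinetic read / Technique: kinetic fluorescence with BTC-AM dye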

[8] = inhibitors of larval lipid processing in zebrafish, primary screen, whole organism, PED6 fluorescence, gall bladder and intestine (AID 686;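 active = a full or partial loss of lipid-probe fluorescence in the fish gall bladder, intestine or both, judged by eye; inactive = no fluorescence loss, or compound toxic to the fish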;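 note: larvae 5 to 7 days old with five fish per well; signal comes from phospholipase A2 cleavage of quenched PED6 carried via bile; overnight exposure to compound and PED6 before scoring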); conditions: Zebrafish larvae PED6 lipid processing, fluorescence scoring; screened at 20 µM (by protocol)
In short: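 Doses: 20 µM single dose. Test system: live zebrafish larvae aged 5-7 days, whole organism. Quantity: five larvae per well. Measured by: By-eye fluorescence microscopy. Reagent: ingested quenched lipid PED6 at 100 nM. Read-out: visual per-well fluorescence inhibition score. Times: overnight exposure of larvae to compound plus PED6.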

[9] = inhibitors of Chlamydomonas gravitaxis, primary screen, whole organism, Chlamydomonas reinhardtii, WT vs cilia-less mutant, absorbance, 96-well (AID 463189;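 active = inhibition at or above 50% relative to wild type and mutant plate controls; inactive = inhibition below 50%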;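 note: 0% = wild type cc124 cells in DMSO and 100% = ciliumless bld1 mutant cells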); conditions: OD600 absorbance, 2 days, at 10 µM, stronger effect = higher value
[10] = measured here: cell density z-score
[11] = measured here: nuclear c-Myc green intensity z-score
[12] = measured here: nuclear pErk red intensity z-score, stronger effect = higher value

CCOC(=O)CSc1nc(N)c(C(=O)Nc2ccc(N(C)C)cc2)s1
cell count [1]: 703 | inhibition [1]: -7% (inactive) | inhibition [2]: -123% (inactive) | nuclei count [2]: 188% | z-score [3, 10]: -1.17 | z-score [3, 11]: 1.84 | z-score [3, 12]: -1.52 | inhibition [4]: 1.98% (inactive) | fluorescence slope [5]: -0.46 (inactive) | NADPH fluorescence slope [6]: -6.8e-05 (inactive) | fluorescence slope [7]: 0.00383 (inactive) | outcome [8]: active; weak signal in gallbladder and intestine | inhibition [9]: -7.12% (inactive)

CCC(NC(=O)Nc1nccs1)(C(F)(F)F)C(F)(F)F
cell count [1]: 600 | inhibition [1]: -9% (inactive) | inhibition [2]: 21.5% (inactive) | nuclei count [2]: 89% | z-score [3, 10]: 0.356 | z-score [3, 11]: 1.04 | z-score [3, 12]: -0.804 | inhibition [4]: -11.4% (inactive) | fluorescence slope [5]: -0.475 (inactive) | NADPH fluorescence slope [6]: -3.1e-05 (inactive) | fluorescence slope [7]: 0.0066 (inactive) | outcome [8]: inactive | inhibition [9]: -12.6% (inactive)

C=CCNc1nc(N2CCOCC2)c(C#N)c2c1CN(C)CC2
cell count [1]: 600 | inhibition [1]: -5.7% (inactive) | inhibition [2]: -83.6% (inactive) | nuclei count [2]: 138% | z-score [3, 10]: 0.63 | z-score [3, 11]: -0.71 | z-score [3, 12]: 0.0349 | inhibition [4]: 9.07% (inactive) | fluorescence slope [5]: -0.417 (inactive) | NADPH fluorescence slope [6]: -9.1e-05 (inactive) | fluorescence slope [7]: 0.00406 (inactive) | outcome [8]: inactive | inhibition [9]: 1.91% (inactive)

C=C(C)CC1N(c2cccc(OC)c2)C(=O)[C@@H]2C(C(=O)O)[C@H]3C=C[C@@]12O3 (stereo partly drawn)
cell count [1]: 628 | inhibition [1]: -15.4% (inactive) | inhibition [2]: 51.9% (inactive) | nuclei count [2]: 182% | z-score [3, 10]: -0.541 | z-score [3, 11]: 1.19 | z-score [3, 12]: 1.46 | inhibition [4]: -7.28% (inactive) | fluorescence slope [5]: -0.49 (inactive) | NADPH fluorescence slope [6]: -7.9e-05 (inactive) | fluorescence slope [7]: 0.00494 (inactive) | outcome [8]: inactive | inhibition [9]: -0.618% (inactive)

O=C1OC(N2CCN(C/C=C/c3ccccc3)CC2)c2ccccc21 (stereo not drawn)
cell count [1]: 390 | inhibition [1]: -1.2% (inactive) | inhibition [2]: -65.2% (inactive) | nuclei count [2]: 168% | z-score [3, 10]: 0.231 | z-score [3, 11]: -0.597 | z-score [3, 12]: 0.38 | inhibition [4]: 14% (inactive) | fluorescence slope [5]: -0.458 (inactive) | NADPH fluorescence slope [6]: -0.000109 (inactive) | fluorescence slope [7]: 0.00426 (inactive) | outcome [8]: inactive | inhibition [9]: 28.9% (inactive)

CCc1cc(=O)oc2cc(C)c(CN3CCCC3)c(O)c12
cell count [1]: 666 | inhibition [1]: -6.3% (inactive) | inhibition [2]: 27.1% (inactive) | nuclei count [2]: 158% | z-score [3, 10]: -0.426 | z-score [3, 11]: -0.164 | z-score [3, 12]: -0.144 | inhibition [4]: -2.29% (inactive) | fluorescence slope [5]: -0.444 (inactive) | NADPH fluorescence slope [6]: -0.000155 (inactive) | fluorescence slope [7]: 0.00438 (inactive) | outcome [8]: inactive | inhibition [9]: 3.29% (inactive)

Cc1cc(C)n(C2CCCCC2OC(=O)c2ccccc2)n1 (stereo not drawn)
cell count [1]: 526 | inhibition [1]: -10% (inactive) | inhibition [2]: -95% (inactive) | nuclei count [2]: 129% | z-score [3, 10]: -0.506 | z-score [3, 11]: 0.334 | z-score [3, 12]: -1.55 | inhibition [4]: 9.91% (inactive) | fluorescence slope [5]: -0.381 (inactive) | NADPH fluorescence slope [6]: 2e-06 (inactive) | fluorescence slope [7]: 0.00464 (inactive) | outcome [8]: inactive | inhibition [9]: -9.73% (inactive)

O=C(OCCN1CCOCC1)c1ccc2c(c1)OCCO2
cell count [1]: 644 | inhibition [1]: -12.8% (inactive) | inhibition [2]: 1.7% (inactive) | nuclei count [2]: 180% | z-score [3, 10]: 0.036 | z-score [3, 11]: 0.0112 | z-score [3, 12]: 0.434 | inhibition [4]: -9.53% (inactive) | fluorescence slope [5]: -0.473 (inactive) | NADPH fluorescence slope [6]: -6.5e-05 (inactive) | fluorescence slope [7]: 0.00543 (inactive) | outcome [8]: inactive | inhibition [9]: -3.31% (inactive)

CC1=C(C#N)C(=O)OC(C)(C)C1
cell count [1]: 660 | inhibition [1]: -3.9% (inactive) | inhibition [2]: -22.9% (inactive) | nuclei count [2]: 101% | z-score [3, 10]: -2.1 | z-score [3, 11]: 0.204 | z-score [3, 12]: -1.02 | inhibition [4]: -1.98% (inactive) | fluorescence slope [5]: -0.489 (inactive) | NADPH fluorescence slope [6]: -7.4e-05 (inactive) | fluorescence slope [7]: 0.00496 (inactive) | outcome [8]: inactive | inhibition [9]: -18.3% (inactive)

O=C(O)C(O)c1ccco1 (stereo not drawn)
cell count [1]: 365 | inhibition [1]: -6.1% (inactive) | inhibition [2]: -95% (inactive) | nuclei count [2]: 150% | z-score [3, 10]: 0.761 | z-score [3, 11]: 0.00341 | z-score [3, 12]: -0.65 | inhibition [4]: -4.59% (inactive) | fluorescence slope [5]: -0.43 (inactive) | NADPH fluorescence slope [6]: -9.9e-05 (inactive) | fluorescence slope [7]: 0.00449 (inactive) | outcome [8]: inactive | inhibition [9]: -5.52% (inactive)

COc1cccc(NC(=O)c2cc(C(=O)Nc3cccc(OC)c3)n(C)n2)c1
cell count [1]: 589 | inhibition [1]: 5.1% (inactive) | inhibition [2]: -73.5% (inactive) | nuclei count [2]: 108% | z-score [3, 10]: -0.897 | z-score [3, 11]: 0.197 | z-score [3, 12]: 0.57 | inhibition [4]: 1.12% (inactive) | fluorescence slope [5]: -0.504 (inactive) | NADPH fluorescence slope [6]: -3.5e-05 (inactive) | fluorescence slope [7]: 0.00667 (inactive) | outcome [8]: inactive | inhibition [9]: -5.34% (inactive)

CCOC(=O)c1c(NC(=O)CN2CCOCC2)sc2c1CC(C)(C)OC2
cell count [1]: 525 | inhibition [1]: -12.5% (inactive) | inhibition [2]: -92.8% (inactive) | nuclei count [2]: 146% | z-score [3, 10]: 0.295 | z-score [3, 11]: -0.682 | z-score [3, 12]: -0.184 | inhibition [4]: 3.49% (inactive) | fluorescence slope [5]: -0.465 (inactive) | NADPH fluorescence slope [6]: -4.6e-05 (inactive) | fluorescence slope [7]: 0.00443 (inactive) | outcome [8]: inactive | inhibition [9]: -12.3% (inactive)

CCN(CC)CCN1C(=O)C(=O)/C(=C(/O)c2c(C)[nH]c(C(=O)OC)c2C)C1c1cccc(OC)c1 (stereo not drawn)
cell count [1]: 699 | inhibition [1]: -1% (inactive) | inhibition [2]: -150% (inactive) | nuclei count [2]: 188% | z-score [3, 10]: -0.637 | z-score [3, 11]: -0.455 | z-score [3, 12]: -0.673 | inhibition [4]: 13.2% (inactive) | fluorescence slope [5]: -0.445 (inactive) | NADPH fluorescence slope [6]: -7.9e-05 (inactive) | fluorescence slope [7]: 0.0061 (inactive) | outcome [8]: inactive | inhibition [9]: 16.5% (inactive)

COc1cc(S(=O)(=O)N2CCN(c3ccc(F)cc3)CC2)ccc1Cl
cell count [1]: 609 | inhibition [1]: -2.2% (inactive) | inhibition [2]: -32.9% (inactive) | nuclei count [2]: 124% | z-score [3, 10]: -0.486 | z-score [3, 11]: -0.838 | z-score [3, 12]: 0.956 | inhibition [4]: -7.67% (inactive) | fluorescence slope [5]: -0.449 (inactive) | NADPH fluorescence slope [6]: -4.1e-05 (inactive) | fluorescence slope [7]: 0.00423 (inactive) | outcome [8]: inactive | inhibition [9]: -4.27% (inactive)

CCOc1ccc(-c2nc(C#N)c(NCC(C)C)o2)cc1
cell count [1]: 402 | inhibition [1]: -4% (inactive) | inhibition [2]: -45.5% (inactive) | nuclei count [2]: 159% | z-score [3, 10]: -1.19 | z-score [3, 11]: -0.813 | z-score [3, 12]: 2.25 | inhibition [4]: -2.69% (inactive) | fluorescence slope [5]: -0.474 (inactive) | NADPH fluorescence slope [6]: -8e-05 (inactive) | fluorescence slope [7]: 0.00573 (inactive) | outcome [8]: inactive | inhibition [9]: -4.03% (inactive)

Cc1ccc(C2CC(c3cccs3)n3nc(N)nc3N2)cc1 (stereo not drawn)
cell count [1]: 390 | inhibition [1]: -2% (inactive) | inhibition [2]: -110% (inactive) | nuclei count [2]: 149% | z-score [3, 10]: -0.677 | z-score [3, 11]: 0.494 | z-score [3, 12]: -0.466 | inhibition [4]: 3.56% (inactive) | fluorescence slope [5]: -0.429 (inactive) | NADPH fluorescence slope [6]: -0.000111 (inactive) | fluorescence slope [7]: 0.00581 (inactive) | outcome [8]: inactive | inhibition [9]: 31.5% (inactive)
